# Hits are enriched below; roughly 1.7% of the tested compounds scored in any of these assays.
# Dynein transport: blocks dynein driven cargo transport along microtubules | z-score, hits read low | 3617.4 mouse cells, GR-EGFP nuclear translocation imaging; test concentration mostly 20 µM; stimulated with dexamethasone, 1 µM; hits give low values | 220,000 tested, 0.47% active | AID 1381;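 active means plate z-score of nuclear minus cytoplasmic receptor signal below a set negative limit, without overly bright fluorescence or cell loss, cut at about -3.5 in these data, passing the limit was not always enough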;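 further: z-score of nuclear minus cytoplasmic ring GR-EGFP intensity difference per well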
#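 Buffer or medium: tet-free medium with charcoal-stripped serum / Also added: dexamethasone agonist, 1.0 µM final, for 30 min / Timing: induction 48 h, compound 1 h, agonist 30 min / Measured by: high-content fluorescence imaging after fixation / Read-out: nuclear-to-cytoplasmic GR-EGFP distribution per well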
# EP2 modulator: modulators of human EP2 prostaglandin E2 receptor | induction, % at 25 µM | AID 940 | 260,000 tested, 0.83% active | EP2-expressing cells, cAMP HTRF FRET, PGE2 co-stimulation | P43116;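 active means compounds whose cAMP rise, as percent of the full-agonist control response, exceeds 60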;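 further: rat C6 glioma line stably carrying human EP2 under a CMV promoter; the protocol text gives 20 µM as final concentration; 100% = response of wells given 1 µM PGE2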
# Target sequence (P43116 whole entry, looked up): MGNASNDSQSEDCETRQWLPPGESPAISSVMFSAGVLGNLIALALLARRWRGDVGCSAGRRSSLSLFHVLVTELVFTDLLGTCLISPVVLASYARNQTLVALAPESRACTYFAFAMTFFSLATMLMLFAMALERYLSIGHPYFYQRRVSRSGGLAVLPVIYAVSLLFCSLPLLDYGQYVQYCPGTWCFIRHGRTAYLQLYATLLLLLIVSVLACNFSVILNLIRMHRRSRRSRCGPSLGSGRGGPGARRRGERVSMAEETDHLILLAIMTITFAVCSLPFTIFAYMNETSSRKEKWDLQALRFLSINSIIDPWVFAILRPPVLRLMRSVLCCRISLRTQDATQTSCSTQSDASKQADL
# PGE2 EP2 inh: inhibitors of human EP2 prostaglandin E2 receptor; C6 glioma cells expressing human EP2, cAMP TR-FRET; cells stimulated with saturating PGE2; inhibition, % at 25 µM; P43116; AID 1422; 260,000 tested, 0.52% active;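 active means percent inhibition above 40 after rounding to a whole number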;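 further: rat C6 glioma host cells with rolipram phosphodiesterase inhibitor present; the protocol text gives 20 µM as final concentration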
# Hsp70 act: transcriptional activators of Hsp70; activation, % at 10 µM; 200,000 tested, 0.04% active; AID 1203; HeLa Hsp70 promoter luciferase reporter, luminescence; scaled: vehicle 0, proteasome-inhibitor control 100%;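 active means activation above the mean across all tested compounds plus 3 SD, cutoff set per campaign, cut at about 5.5% in these data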;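 further: 100% = MG132 at 30 µM as the positive control and 0% = DMSO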
# EP2 confirm: human EP2 receptor cAMP induction, negative in counter-screens | AID 1080 | 1,300 tested, 47% active | C6 glioma EP2 cells, cAMP HTRF induction; plus low (about EC15) PGE2 agonist | calls only at 20 µM (by protocol) | shares compounds with EP2 modulator;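 active means cAMP induction above 50% in the main assay while under 30% in all four parallel counter assays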;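 further: rat C6 glioma cells stably expressing human EP2 receptor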
# Numbers without * were called inactive; i = inactive; . = no result shown; + = active, no number.
SMILES,Dynein transport,EP2 modulator,PGE2 EP2 inh,Hsp70 act,EP2 confirm
O=S(Cc1cc(Sc2ccccc2)nc(-c2ccccc2)n1)c1ccccc1 (configuration not stated),1.12,71.5*,8.1,0.0,+
COc1ccc2cc3c(N)nn(C(=O)C4CCC(C(C)(C)C)CC4)c3nc2c1 (configuration not stated),-0.528,68.7*,13.5,-0.1,i
CCN1CC23C=CC(O2)C(C(=O)NC2(c4ccc5c(c4)OCO5)CCCC2)C3C1=O (configuration not stated),.,-27.1,.,.,.
CCOC(=O)c1c(NC(=O)CN2CCCCC2)sc2c1CCN(C(=O)OCC)C2,-0.619,70.5*,.,-0.2,+
O=c1c2ccccc2nc(-c2ccc(Br)cc2)n1Cc1ccccc1,-0.355,62.7*,8.8,-0.2,.
CC(C)Cc1nc2sc3c(=O)[nH]cnc3c2c2c1CCC2,3.02,73.9*,4.6,-0.3,i
COC(=O)c1ccc(C2NC(=O)C(=O)/C2=C(\O)c2ccc(OC)c(OC)c2)cc1 (configuration not stated),.,-33.6,5.6,.,.
CCOC(=O)C1CCCN(C(=O)c2ccc(C)cc2O)C1 (configuration not stated),-1.21,65.8*,5.5,0.8,i
Cc1cc2cc(CN(CCCO)C(=O)Nc3ccccc3Cl)c(=O)[nH]c2cc1C,.,-28.1,3.3,.,.
CCOC(=O)c1c(NC(=O)CN(CC)CC)sc2c1CCN(C(=O)OCC)C2,0.643,71.6*,9.4,-0.3,+
Cc1cccc(C)c1NC(=O)CSc1nnc(Cn2nnc(-c3ccccc3)n2)n1-c1ccccc1,-0.415,73.8*,2.9,-0.4,i
Cc1nc2c(-c3ccc(F)cc3)c(C)nn2c(C)c1CCC(=O)N1CCOCC1,0.291,0.7,7.0,-0.3,.
CCOC(=O)Cn1c(=S)[nH]c2c(oc3ccc(Cl)cc32)c1=O,-0.88,97.6*,16.4,-0.6,i
COc1ccc(C2=Nn3c(nnc3-c3ccccc3OC)SC2)cc1OC,0.498,73.9*,7.9,-0.1,i
Cc1nn(CC(=O)N2CCN(c3ccccc3F)CC2)c(=O)c2cc3occc3n12,.,-9.6,3.9,.,.
O=C(CSc1nnc2c(n1)[nH]c1ccc(F)cc12)Nc1cccc(F)c1,.,-17.6,3.1,.,.
O=C(O)[C@H](Cc1ccc(O)c([N+](=O)[O-])c1)N1C(=O)c2ccccc2C1=O,.,10.3,50.7*,.,.
CCN(CC)S(=O)(=O)c1c(OC)cc(C)c(Cl)c1C,1.11,66.1*,8.4,-0.3,i
COc1ccc(OC)c(CN(Cc2ccnc(N3CCCC3)n2)CC2CCCO2)c1 (configuration not stated),.,7.5,6.5,.,.
Fc1cccc(CSc2ncnc3c2oc2ccccc23)c1,1.16,80.0*,14.6,-0.4,i
Cc1ccc(-c2cc(-c3ccccc3)c3c(N)c(S(C)(=O)=O)sc3n2)cc1,0.808,20.6,6.1,-0.3,.
CC1CCN(c2nc(-c3ccncc3)nc3ccccc23)CC1,0.184,79.1*,12.3,0.1,i
COc1cccc(/C=N/c2oc(-c3ccccc3)cc2C#N)c1O,-0.0692,78.2*,13.9,0.1,i
CCn1c(=O)n(CC(=O)Nc2cccc(-c3ccc(C)o3)c2)c2cccnc21,.,-132.3,6.6,.,.
CCOC(=O)Cc1nnc(NC(=O)COC(=O)c2cc(C)nc3ccccc23)s1,.,-10.6,7.3,.,.
SMILES,Dynein transport,EP2 modulator,PGE2 EP2 inh,Hsp70 act,EP2 confirm
O=c1[nH]c(N2CCCC2)nc2c1CN(Cc1nnnn1Cc1ccccc1)CC2,.,10.6,.,.,.
COC(=O)/C(=C/c1c[nH]c2ccccc12)NC(C)=O,-0.192,-15.4,9.7,-0.2,.
O=C(/C=C/c1ccccc1)c1ccc(O)cc1O,.,-7.6,11.1,.,.
Cc1ccccc1S(=O)(=O)c1c(C)cc(C)n(C(C)C)c1=O,-0.59,70.5*,3.2,-0.3,+
Cc1cc(=O)oc(C)c1C(=O)OC(C(=O)c1ccccc1)c1ccccc1 (configuration not stated),-0.342,67.0*,7.6,-0.2,i
O=c1c2c(n3cnnc3n1C1CCCCC1)-c1ccccc1CC21CCCCC1,-0.645,68.5*,9.4,0.1,+
Cc1ccccc1NC(=O)CSc1nc(COc2ccccc2)nc2ccccc12,-0.0978,84.5*,7.2,-0.3,i
Cc1oncc1-c1csc(-c2ccccc2Cl)n1,-0.168,68.8*,6.8,0.0,+
Cc1nc(N2N=C(c3ccc(Cl)cc3)CC2c2ccco2)sc1C(=O)N(C)C (configuration not stated),0.0475,72.0*,5.2,-0.2,+
CCn1c(=O)oc2cc(S(=O)(=O)NCC3(c4ccccc4)CCOCC3)ccc21,.,-50.9,6.1,.,.
Nc1nc(Cc2ccccc2)nc(Cc2ccccc2)c1-c1ccccc1,.,66.6*,39.2,.,i
COc1ccc(C(CNC(=O)Cc2ccccc2F)N2CCCCC2)cc1 (configuration not stated),-0.516,-34.7,0.4,-0.2,.
COc1cccc(CN2CCN(CC(=O)NCc3ccco3)[C@@H](C)C2)c1,.,-19.9,.,.,.
COc1ccc(Oc2cc(C(F)(F)F)nc(N(C)C)n2)cc1,-0.0707,65.2*,7.1,-0.1,i
Cc1nc2c(-c3ccccc3)c(C)nn2c(C)c1CCC(=O)N1CCOCC1,1.16,78.3*,14.6,0.3,i
O=C(c1c(F)cccc1F)N1CCCc2ccccc21,.,36.7,6.0,.,.
O=C(CSc1nc2ccccc2o1)Nc1cc(C(F)(F)F)ccc1N1CCOCC1,0.276,80.1*,17.0,-0.1,+
CNc1cc(CS(=O)c2ccccc2)nc(-c2ccccc2)n1 (configuration not stated),-0.651,-8.0,14.6,-0.3,.
CCCCN1C(=O)C2C3C=CC(C2C1=O)C1C2C(=O)N(CCCC)C(=O)C2C31 (configuration not stated),0.0677,0.2,3.6,-0.4,.
O=C(O)CCCCCN=C1NC(=O)CS1,.,-17.4,14.4,.,.
O=C1COc2ccc(S(=O)(=O)N3CCS(=O)(=O)CC3)cc2N1,.,-23.6,8.1,.,.
COc1ccccc1NC(=O)N(Cc1cccnc1)Cc1cc2cc3c(cc2[nH]c1=O)OCCO3,.,7.8,9.9,.,.
O=C(O)c1ccc(-c2ccccc2Cl)o1,3.5,69.4*,9.8,0.0,i
CCCN(CCC)C(=O)c1ccc2c(=O)n(Cc3ccco3)c(=S)[nH]c2c1,-0.959,13.7,7.3,-0.3,.
CCOC(=O)c1c(NC(=O)c2ccn(CC)n2)sc2c1CCCC2,1.63,60.3,10.8,-0.1,i
CCOc1cc(C2C(C#N)=C(N)Oc3n[nH]c(-c4cccs4)c32)ccc1O (configuration not stated),.,-64.6,9.8,.,.
Cc1cccc(NC(=O)C2CC(=O)OC23CCCCC3)c1 (configuration not stated),1.68,1.6,10.5,-0.3,.
CCOc1ccccc1NC(=S)N1CCC(NC(=O)c2cccc(C)c2)CC1,.,-92.4,6.8,.,.
